An excerpt weighted towards active compounds, which were near 3.8% of everything screened.
KCNQ1 inh = inhibitors of human KCNQ1 channel, primary screen, cell-based, thallium flux, high-throughput; B-score at 10 µM; AID 2642, 2010; Potassium voltage-gated channel subfamily KQT member 1 (Homo sapiens), P51787; actives 1.3% (n = 310,000); CHO-K1 KCNQ1, FluxOR thallium flux fluorescence; stronger effect = higher value;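 active means compounds whose thallium flux B-score, printed positive for inhibition, exceeds three library SD while starting fluorescence stays within three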;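 further: channel opened by potassium depolarization with thallium stimulus after 20 min compound exposure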
Target sequence (P51787 whole entry, looked up): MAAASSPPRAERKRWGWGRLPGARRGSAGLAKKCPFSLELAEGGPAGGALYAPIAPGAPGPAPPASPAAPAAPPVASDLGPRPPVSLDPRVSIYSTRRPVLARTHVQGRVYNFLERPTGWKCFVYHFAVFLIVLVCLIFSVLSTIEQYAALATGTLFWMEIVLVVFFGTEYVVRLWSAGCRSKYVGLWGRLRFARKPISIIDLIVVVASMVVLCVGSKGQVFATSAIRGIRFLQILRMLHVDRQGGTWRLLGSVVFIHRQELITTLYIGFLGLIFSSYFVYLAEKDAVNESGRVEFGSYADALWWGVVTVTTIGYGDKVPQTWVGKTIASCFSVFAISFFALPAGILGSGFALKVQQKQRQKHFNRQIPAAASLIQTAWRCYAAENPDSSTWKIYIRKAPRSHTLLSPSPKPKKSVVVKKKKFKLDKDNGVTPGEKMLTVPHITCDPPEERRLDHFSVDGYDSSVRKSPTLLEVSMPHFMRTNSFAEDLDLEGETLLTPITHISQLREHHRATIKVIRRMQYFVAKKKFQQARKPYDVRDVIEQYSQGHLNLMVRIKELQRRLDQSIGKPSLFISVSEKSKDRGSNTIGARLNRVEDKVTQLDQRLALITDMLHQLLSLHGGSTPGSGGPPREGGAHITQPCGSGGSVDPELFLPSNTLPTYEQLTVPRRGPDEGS
Kir21 block = inhibitors of mouse Kir2.1 inward-rectifier potassium channel; Inward rectifier potassium channel 2 (Mus musculus), P35561; HEK293-Kir2.1, FluxOR thallium flux fluorescence; stronger effect = lower value; B-score at 10 µM; actives 0.85% (n = 310,000);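 active means fluorescence ratio B-score at or below minus 3 SD of library scores, with starting-brightness B-score within 2 SD, cut at about -4.2 in these data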;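 further: channel flux triggered by added potassium and thallium sulfate stimulus; B-score of peak minus minimum fluorescence over baseline after thallium stimulus; more negative B-score means stronger Kir2.1 block with less thallium influx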
KCNK3 block = human KCNK3 channel inhibitors, primary screen, CHO cells, FluxOR thallium flux, B-score | Potassium channel subfamily K member 3 (Homo sapiens), O14649 | FluxOR fluorescence; stronger effect = lower value | B-score at 10 µM | actives 0.84% (n = 340,000) | AID 602410, 2012;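 active means B-score under library mean minus 4 SD, starting fluorescence ratio at most library mean plus 5 SD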;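 further: more negative B-score means stronger inhibition of thallium flux through KCNK3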
KCNQ1 act = potentiators or activators of KCNQ1 channel, primary screen, cell-based, thallium flux, high-throughput; Potassium voltage-gated channel subfamily KQT member 1 (Homo sapiens), P51787; CHO-K1 KCNQ1, thallium flux FluxOR fluorescence; stronger effect = higher value; B-score at 10 µM; actives 0.35% (n = 310,000);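 active means fluorescence ratio B-score, a plate-corrected score, at least three library SD, with initial intensity B-score within 5 SD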
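Medium – assay buffer, equal DMSO in all wells · Material – CHO-K1 cell line with stable KCNQ1 potassium channel expression · Signal – kinetic FluxOR thallium fluorescence, 10-s 1-Hz baseline, 110-s post-stimulus read · Compound – single concentration per compound, DMSO matched to controls · Schedule – 37 °C overnight plating, 90-min dark dye load, 20-min compound pretreatment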
KCNK9 inh = KCNK9 potassium channel inhibitors, primary screen, HEK293 cells, thallium flux; Potassium channel subfamily K member 9 (Homo sapiens), Q9NPC2; FluxOR thallium flux fluorescence; stronger effect = lower value; B-score at 10 µM; actives 1.2% (n = 310,000); AID 488922, 2010;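 active means ratio B-score over 3 SD below the library mean, with starting fluorescence within 5 SD of its mean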;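 further: negative B-score means less thallium flux so channel inhibition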
hERG rescue = hERG rescue from dofetilide block, primary screen, cell-based, CHO-hERG, FluxOR thallium flux, dofetilide IC70 | Voltage-gated inwardly rectifying potassium channel KCNH2 (Homo sapiens), Q12809 | dofetilide IC70 present | activation (rescue from dofetilide block), less the hit threshold, % at 10 µM | actives 0.51% (n = 310,000) | AID 1511, 2009;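 active means activation above the mean of controls blocked by dofetilide plus 5 SD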;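 further: thallium influx through hERG after potassium depolarization seen as dye fluorescence rise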
KCNK9 inh conf = KCNK9 potassium channel inhibitors, confirmation, HEK293 cells, thallium flux, duplicate; actives 43% (n = 4,900); FluxOR thallium flux fluorescence; inhibition, % at 10 µM; shares compounds with KCNK9 inh;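 active means thallium signal inhibited by more than 5 SD of the compound-free buffer control wells, on both duplicate plates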
Kir2-1 spec = mouse Kir2.1 channel inhibition, confirmation, selectivity assay for KCNK9 modulator project, cell-based, HEK293, thallium flux; shares compounds with KCNK9 inh; Kir2.1 cells, FluxOR thallium flux fluorescence; inhibition, % at 10 µM; actives 4% (n = 4,900); AID 492993, 2010;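 active means thallium signal drop more than 5 SD beyond the mean of the no-compound control wells, seen in both duplicate plates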;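 further: signal is fluorescence rise after thallium addition divided by baseline fluorescence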
HEK293 Tl ctr = thallium flux in non-induced HEK293 cells, confirmation, counter-screen for KCNK9 inhibitor project, cell-based, second counter screen, non-induced KCNK9-HEK293; FluxOR thallium flux; actives 40% (n = 4,900); shares compounds with KCNK9 inh; inhibition, % at 10 µM;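 active means thallium signal drop beyond 5 SD of the untreated control mean, on both duplicate plates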
Numbers stand for hits; – = inactive; · = not tested or not shown.

SMILES | KCNQ1 inh | Kir21 block | KCNK3 block | KCNQ1 act | KCNK9 inh | hERG rescue | KCNK9 inh conf | Kir2-1 spec | HEK293 Tl ctr
O=C(NCc1ccccc1)c1onc(CSc2ccc(Cl)cc2)c1C(=O)NCC1CC1 | – | – | – | – | – | – | – | – | –
Cc1c(C(=O)N2CCC(C)CC2)sc2ncnc(N3CCN(c4ccccc4)CC3)c12 | – | – | – | – | – | – | – | – | –
Cc1c(Cl)c([N+](=O)[O-])nn1Cc1ccc(C(=O)N/N=C\c2cccc(Br)c2)o1 | – | – | – | – | -8.5 | – | 42% | – | 27%
O=C(Nc1cccc(-c2cn3ccccc3n2)c1)c1cccs1 | – | – | – | – | -8.5 | – | 52% | – | –
Cc1ccc(CN(C)C(=O)c2cccc(S(=O)(=O)N3CCN(Cc4ccccc4)CC3)c2)o1 | – | – | – | – | – | – | – | – | 27.5%
CCN(C(=O)COC(=O)c1ccc(Cl)cc1N)C1CCCCC1 | – | – | – | – | – | – | – | – | –
CCN(CC(=O)Nc1ccc(NC(C)=O)cc1)C(=O)C1COc2ccccc2O1 (configuration not stated) | – | – | – | – | – | – | · | · | ·
CCC(C(=O)O)N1C(=O)/C(=C/C(C)=C/c2ccccc2)SC1=S (configuration not stated) | – | – | – | – | – | – | – | – | –
CCn1c(C)c(C(C)=O)c(N2CCN(C(c3ccccc3)c3ccccc3)CC2)nc1=S | – | – | – | – | -9.1 | – | – | – | –
O=C1C2C3C=CC(C4CC34)C2C(=O)N1/N=C/c1ccc(-c2ccc(Cl)cc2[N+](=O)[O-])o1 (configuration not stated) | – | – | – | – | – | – | – | – | –
CCCCCCCCNC(=O)/C(C#N)=C/c1ccc2c(c1)OCCO2 | – | – | – | – | – | – | – | – | –
CN(Cc1ccc2ccccc2c1)C(=O)c1ccc(C(F)(F)F)cc1 | – | – | – | – | – | – | – | – | 38%
COc1cccc(N=CNc2cccc(OC)c2)c1 | · | · | – | · | · | · | · | · | ·
O=C(O)CCC(=O)Nc1cccc(-c2csc(-c3ccccc3)n2)c1 | – | – | – | – | – | – | · | · | ·
Cc1ccc(SCCCn2cnc3ccccc3c2=O)cc1 | – | – | – | – | – | – | – | – | –
Cc1ccc(NC(=S)NNc2ccc([N+](=O)[O-])cc2S(=O)(=O)Nc2ccccc2C(=O)O)cc1C | – | – | – | – | – | – | – | – | –
COc1cc(OC)c(C(=O)OCC(=O)N2CCOCC2)cc1OC | – | – | – | – | – | – | · | · | ·
Cc1ccc(NC(=O)c2cccs2)cc1 | – | – | – | – | – | – | · | · | ·
CCc1ccccc1NC(=O)CN1CCN(CC(=O)Nc2ccc3c(c2)OC2(CCCCC2)O3)CC1 | · | · | – | · | · | · | · | · | ·
O=c1c2c(ncn2C2CCCC2)n(Cc2ccccc2)c(=O)n1CCOc1ccc(Br)cc1 | – | – | – | – | – | – | – | – | –
O=C(c1cnc(Cl)c(Cl)c1)N1CCN(S(=O)(=O)c2ccc3ccccc3c2)CC1 | · | · | – | · | · | · | · | · | ·
CC(C)(C)OC(=O)N1CCN(c2ccc(CNC(=O)c3ccc(Cl)cc3)cc2)CC1 | – | – | – | – | – | – | – | – | –
CCN(CC)C(=O)CSc1nc(-c2cccs2)cc(-c2cccs2)c1C#N | – | – | – | – | -9.8 | – | 62% | – | 68%
C#CC(C)(C)NC(=O)c1sccc1Oc1ccc(F)cc1[N+](=O)[O-] | – | – | – | – | – | – | · | · | ·
Cc1cc(C)c(NC(=O)/C(C#N)=C/c2ccc(OCc3ccc(F)cc3)cc2)c(C)c1 | – | – | – | – | – | – | – | – | –
SMILES | KCNQ1 inh | Kir21 block | KCNK3 block | KCNQ1 act | KCNK9 inh | hERG rescue | KCNK9 inh conf | Kir2-1 spec | HEK293 Tl ctr
O=C(c1ccccc1)c1ncc[nH]1 | – | – | – | – | – | – | · | · | ·
CCN(CC)CCCNC(=O)c1ccc(S(=O)(=O)Nc2ccc(C)c(C)c2)cc1 | · | · | – | · | · | · | · | · | ·
O=C(CSCC(=O)N1CCN(c2ccccc2)CC1)Nc1nc(-c2ccc(Cl)s2)cs1 | – | – | – | – | – | – | · | · | ·
COC(=O)C(C)N(C(=O)c1cccc2ccccc12)c1c(C)cccc1C (configuration not stated) | – | – | – | – | -12 | – | 52% | – | 32%
O=C(OCCN(C1=NS(=O)(=O)c2ccccc21)c1ccccc1Cl)c1ccc(Cl)cc1 | – | – | – | – | -8.1 | – | 30% | – | 30%
CCCCCCn1nc(C(=O)Nc2nc3c(s2)CCCC3)c2ccccc2c1=O | – | – | – | – | -13 | – | 58.5% | – | –
O=C(COC(=O)c1ccc(Cl)c(S(=O)(=O)N2CCCCCC2)c1)Nc1ccccc1 | – | – | – | – | – | – | – | – | –
O=C(O)COn1c(-c2ccc(Cl)cc2)nc2ccc(Cl)cc21 | – | – | – | – | – | – | · | · | ·
Cc1ccn2c(=O)nc(SCC(=O)Nc3ccc4c(c3)OCCO4)nc2c1 | – | – | – | – | – | – | · | · | ·
COC(=O)c1cc(=O)n(-c2ccccc2)c(=Nc2ccccc2)s1 | – | – | – | – | – | – | · | · | ·
CCCN(CCC)C(=O)CSc1nc2ccccc2c(=O)n1CC1COc2ccccc2O1 (configuration not stated) | – | – | – | – | – | – | – | – | –
COc1ccc(NC(=O)COC(=O)CNC(=O)C2CCCCC2)cc1OC | · | · | – | · | · | · | · | · | ·
CCC(=O)c1ccccc1OCCN1CCN(Cc2ccccc2)CC1 | – | – | – | – | – | – | – | – | –
